Laboratory results: ChEMBL document CHEMBL4609978, “Synthesis and evaluation of 2'-dihalo ribonucleotide prodrugs with activity against hepatitis C virus” (Bioorg Med Chem, 2020)
pEC50: −log10 of the molar value.

Test system: not listed separately
Assay: Stability in human plasma assessed as parent compound remaining after 4 hrs
Type: ADME, cell-free
Conditions: read-out: Stability
Outline: (§1)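 Prodrug incubated 4 h at 37 °C in dog or human plasma; result given as percent parent remaining.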

SMILES | remaining at 4 h [%]
CC(C)OC(=O)[C@H](C)N[P@](=O)(OC[C@H]1O[C@@H](n2ccc(=O)[nH]c2=O)[C@](C)(F)[C@@H]1O)Oc1ccccc1 [SOFOSBUVIR] | 96

Test system: not listed separately
Assay: Cytotoxicity against human HuH7 cells assessed as reduction in cell viability
Type: cell-based, Huh-7
Conditions: read-out: TD50 (the source's name)

SMILES | CC50 [nM]
CC(C)OC(=O)[C@H](C)N[P@](=O)(OC[C@H]1O[C@@H](n2ccc(=O)[nH]c2=O)[C@](C)(F)[C@@H]1O)Oc1ccccc1 [SOFOSBUVIR] | > 100000

Test system: Hepatitis C virus
Assay: Antiviral activity against HCV genotype 1b Con1 expressing NS5B S282T mutant infected in human HuH7 replicon cells assessed as inhibition of viral replication after 4 days by luciferase reporter gene based assay
Type: functional, organism-based, Hepacivirus hominis
Conditions: subtype 1b Con1, Huh-7, 96 h

SMILES | pEC50
CC(C)OC(=O)[C@H](C)N[P@](=O)(OC[C@H]1O[C@@H](n2ccc(=O)[nH]c2=O)[C@](C)(F)[C@@H]1O)Oc1ccccc1 [SOFOSBUVIR] | 6.20

Test system: not listed separately
Assay: Unbound drug level in human plasma
Type: ADME, cell-free
Conditions: not given

SMILES | Fu
CC(C)OC(=O)[C@H](C)N[P@](=O)(OC[C@H]1O[C@@H](n2ccc(=O)[nH]c2=O)[C@](C)(F)[C@@H]1O)Oc1ccccc1 [SOFOSBUVIR] | 0.563

Test system: Hepatitis C virus
Assay: Antiviral activity against HCV genotype 2a expressing wild type NS5B infected in human HuH7 replicon cells assessed as inhibition of viral replication after 4 days by luciferase reporter gene based assay
Type: functional, organism-based, Hepacivirus hominis
Conditions: subtype 2a, Huh-7, 96 h

SMILES | pEC50
CC(C)OC(=O)[C@H](C)N[P@](=O)(OC[C@H]1O[C@@H](n2ccc(=O)[nH]c2=O)[C@](C)(F)[C@@H]1O)Oc1ccccc1 [SOFOSBUVIR] | 6.17

Test system: Hepatitis C virus
Assay: Antiviral activity against HCV genotype 2a expressing NS5B S282T mutant infected in human HuH7 replicon cells assessed as inhibition of viral replication after 4 days by luciferase reporter gene based assay
Type: functional, organism-based, Hepacivirus hominis
Conditions: subtype 2a, Huh-7, 96 h

SMILES | pEC50
CC(C)OC(=O)[C@H](C)N[P@](=O)(OC[C@H]1O[C@@H](n2ccc(=O)[nH]c2=O)[C@](C)(F)[C@@H]1O)Oc1ccccc1 [SOFOSBUVIR] | 6.00

Test system: Hepatitis C virus
Assay: Antiviral activity against HCV genotype 1b Con1 infected in human HuH7 replicon cells assessed as inhibition of viral replication after 3 days by luciferase reporter gene assay
Type: functional, organism-based, Hepacivirus hominis
Conditions: subtype 1b Con1, Huh-7, 72 h
Outline: (§2)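 Stable subgenomic replicon cell lines (genotype 1a-H77 or 1b-Con1) carrying a luciferase reporter; compounds added in DMEM with 5% FBS, cells incubated 3 days with or without compound, then lysed and luciferase activity read; EC50 from nonlinear regression fit to 4-parameter logistic equation.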

SMILES | pEC50
CC(C)OC(=O)[C@H](C)N[P@](=O)(OC[C@H]1O[C@@H](n2ccc(=O)[nH]c2=O)[C@](C)(F)[C@@H]1O)Oc1ccccc1 [SOFOSBUVIR] | 6.64 to 6.73

Test system: Hepatitis C virus
Assay: Antiviral activity against HCV genotype 1b Con1 expressing wild type NS5B infected in human HuH7 replicon cells assessed as inhibition of viral replication after 4 days by luciferase reporter gene based assay
Type: functional, organism-based, Hepacivirus hominis
Conditions: subtype 1b Con1, Huh-7, 96 h

SMILES | pEC50
CC(C)OC(=O)[C@H](C)N[P@](=O)(OC[C@H]1O[C@@H](n2ccc(=O)[nH]c2=O)[C@](C)(F)[C@@H]1O)Oc1ccccc1 [SOFOSBUVIR] | 7.21

Test system: not listed separately
Assay: Stability in dog plasma assessed as parent compound remaining after 4 hrs
Type: ADME, cell-free, Canis lupus familiaris
Conditions: read-out: Stability
Outline: as §1

SMILES | remaining at 4 h [%]
CC(C)OC(=O)[C@H](C)N[P@](=O)(OC[C@H]1O[C@@H](n2ccc(=O)[nH]c2=O)[C@](C)(F)[C@@H]1O)Oc1ccccc1 [SOFOSBUVIR] | 93

Test system: not listed separately
Assay: Unbound drug level in dog plasma
Type: ADME, cell-free, Canis lupus familiaris
Conditions: not given

SMILES | fraction unbound
CC(C)OC(=O)[C@H](C)N[P@](=O)(OC[C@H]1O[C@@H](n2ccc(=O)[nH]c2=O)[C@](C)(F)[C@@H]1O)Oc1ccccc1 [SOFOSBUVIR] | 0.323

Test system: Hepatitis C virus
Assay: Antiviral activity against HCV genotype 1b Con1 over expressing CES1 infected in human HuH7 replicon cells assessed as inhibition of viral replication after 3 days by luciferase reporter gene assay
Type: functional, organism-based, Hepacivirus hominis
Conditions: subtype 1b Con1, Huh-7, 72 h

SMILES | pEC50
CC(C)OC(=O)[C@H](C)N[P@](=O)(OC[C@H]1O[C@@H](n2ccc(=O)[nH]c2=O)[C@](C)(F)[C@@H]1O)Oc1ccccc1 [SOFOSBUVIR] | 7.28

Test system: Hepatitis C virus
Assay: Antiviral activity against HCV genotype 4a expressing wild type NS5B infected in human HuH7 replicon cells assessed as inhibition of viral replication after 4 days by luciferase reporter gene based assay
Type: functional, organism-based, Hepacivirus hominis
Conditions: subtype 4a, Huh-7, 96 h

SMILES | pEC50
CC(C)OC(=O)[C@H](C)N[P@](=O)(OC[C@H]1O[C@@H](n2ccc(=O)[nH]c2=O)[C@](C)(F)[C@@H]1O)Oc1ccccc1 [SOFOSBUVIR] | 7.11

Test system: not listed separately
Assay: Prodrug conversion in human primary hepatocytes assessed as nucleotide triphosphate level at 100 uM incubated for 4 hrs followed by compound wash-out for 20 hrs and measured following 4 hrs incubation period by LC-MS/MS analysis
Type: ADME, cell-based, Hepatocyte
Conditions: not given
Outline: (§3)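 Cryopreserved primary human hepatocytes plated ~55,000 viable cells/well on collagen, medium changed after 4–6 h to Williams E maintenance medium with Geltrex 0.35 mg/mL, overnight at 37 °C; prodrug 100 µM for 4 h, then washed; second plate held a further 20 h drug-free; cells washed with ice-cold HBSS, triphosphate measured by LC-MS/MS at 4 or 24 h.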

SMILES | Drug metabolism [µM]
CC(C)OC(=O)[C@H](C)N[P@](=O)(OC[C@H]1O[C@@H](n2ccc(=O)[nH]c2=O)[C@](C)(F)[C@@H]1O)Oc1ccccc1 [SOFOSBUVIR] | 97

Test system: Hepatitis C virus
Assay: Antiviral activity against HCV genotype 3a expressing NS5B S282T mutant infected in human HuH7 replicon cells assessed as inhibition of viral replication after 4 days by luciferase reporter gene based assay
Type: functional, organism-based, Hepacivirus hominis
Conditions: subtype 3a, Huh-7, 96 h

SMILES | pEC50
CC(C)OC(=O)[C@H](C)N[P@](=O)(OC[C@H]1O[C@@H](n2ccc(=O)[nH]c2=O)[C@](C)(F)[C@@H]1O)Oc1ccccc1 [SOFOSBUVIR] | 6.48

Test system: Hepatitis C virus
Assay: Antiviral activity against HCV genotype 6a expressing wild type NS5B infected in human HuH7 replicon cells assessed as inhibition of viral replication after 4 days by luciferase reporter gene based assay
Type: functional, organism-based, Hepacivirus hominis
Conditions: subtype 6a, Huh-7, 96 h

SMILES | pEC50
CC(C)OC(=O)[C@H](C)N[P@](=O)(OC[C@H]1O[C@@H](n2ccc(=O)[nH]c2=O)[C@](C)(F)[C@@H]1O)Oc1ccccc1 [SOFOSBUVIR] | 7.06

Test system: Hepatitis C virus
Assay: Antiviral activity against HCV genotype 1a H77 infected in human HuH7 replicon cells assessed as inhibition of viral replication after 3 days by luciferase reporter gene assay
Type: functional, organism-based, Hepacivirus hominis
Conditions: subtype 1a H77, Huh-7, 72 h
Outline: as §2

SMILES | pEC50
CC(C)OC(=O)[C@H](C)N[P@](=O)(OC[C@H]1O[C@@H](n2ccc(=O)[nH]c2=O)[C@](C)(F)[C@@H]1O)Oc1ccccc1 [SOFOSBUVIR] | 6.77 to 6.81

Test system: not listed separately
Assay: Prodrug conversion in human primary hepatocytes assessed as nucleotide triphosphate level at 100 uM incubated for 4 hrs and followed by compound washout for 20 hrs and measured following 24 hrs incubation period by LC-MS/MS analysis
Type: ADME, cell-based, Hepatocyte
Conditions: not given
Outline: as §3

SMILES | Drug metabolism [µM]
CC(C)OC(=O)[C@H](C)N[P@](=O)(OC[C@H]1O[C@@H](n2ccc(=O)[nH]c2=O)[C@](C)(F)[C@@H]1O)Oc1ccccc1 [SOFOSBUVIR] | 122

Test system: Hepatitis C virus
Assay: Antiviral activity against HCV genotype 3a expressing wild type NS5B infected in human HuH7 replicon cells assessed as inhibition of viral replication after 4 days by luciferase reporter gene based assay
Type: functional, organism-based, Hepacivirus hominis
Conditions: subtype 3a, Huh-7, 96 h

SMILES | pEC50
CC(C)OC(=O)[C@H](C)N[P@](=O)(OC[C@H]1O[C@@H](n2ccc(=O)[nH]c2=O)[C@](C)(F)[C@@H]1O)Oc1ccccc1 [SOFOSBUVIR] | 7.12

Test system: not listed separately
Assay: Intrinsic clearance in dog hepatocytes
Type: ADME, cell-based, Canis lupus familiaris, Hepatocyte
Conditions: read-out: CLH (converted)

SMILES | CLint scaled [mL/min/kg]
CC(C)OC(=O)[C@H](C)N[P@](=O)(OC[C@H]1O[C@@H](n2ccc(=O)[nH]c2=O)[C@](C)(F)[C@@H]1O)Oc1ccccc1 [SOFOSBUVIR] | 40

Test system: not listed separately
Assay: Aqueous solubility of compound in pH 7.4 phosphate buffer
Type: physicochemical
Conditions: not given

SMILES | solubility [µM]
CC(C)OC(=O)[C@H](C)N[P@](=O)(OC[C@H]1O[C@@H](n2ccc(=O)[nH]c2=O)[C@](C)(F)[C@@H]1O)Oc1ccccc1 [SOFOSBUVIR] | > 200
